We go through four compounds from ChEMBL document CHEMBL3872222, “Synthesis of novel curcuminoids accommodating a central β-enaminone motif and their impact on cell growth and oxidative stress” (Eur J Med Chem, 2016).

Converted amounts (≈) assume the structure as drawn.

The solubility is the concentration that dissolves in the medium under given conditions. Usually IC50 stands for the concentration needed to halve the response being measured. By inhibition is commonly meant how much of the control response was suppressed.

Data set [1] in a line: Solubility of the compound in serum-free DMEM assessed as compound concentration required for crystal formation measured after 1 day by microscopic analysis. In kind it is physicochemical. The settings on record: 24 h. In short, it runs like this: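 Compound at 0, 0.5, 1, 5, 10, 25 and 50 μM in serum-free DMEM incubated 1 day at 37 °C, 10% CO2, then examined for crystal formation.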

Data set [2] in a line: Growth inhibition of human EAhy926 cells assessed as mitochondrial activity measured after 72 hrs by MTT assay. In kind it is cell-based. Particulars: EA.hy 926, 72 h. Put shortly:
(§1)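 Seeded 20000 cells/well in DMEM+glutamax, NEAA, P/S, FBS; after 1 day treated 1, 5, 10, 25 μM in serum-free medium (DMSO under 0.1%) for 3 days. MTT (5 mg/ml in PBS) 2 h at 37 °C, 10% CO2 in dark; formazan dissolved in DMSO, absorbance 570 nm; triplicate; IC50 derived.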
A general note: Tetrazolium dyes change colour on reduction, which living cells bring about.

Data set [3] deals with Caco-2. Briefly: Effect on oxidative stress in undifferentiated human Caco2 cells assessed as intracellular ROS level at 10 uM after overnight incubation by DCFH-DA staining based fluorescence assay relative to control. In kind it is functional. In short, it runs like this: (§2)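 Cells grown in DMEM+glutamax, 1% NEAA, 1% P/S, 10% FBS; seeded 20000/well, treated at confluency overnight in serum-free medium, DMSO under 0.1% final. Loaded with 20 μM DCFH-DA 30 min at 37 °C, 10% CO2; washed, phenol red-free medium 1 h, then serum-free medium; fluorescence ex 485/em 535 nm. Percent of untreated; two-tailed unequal-variance t-test, n≥6.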

Data set [4] is described as follows: Antioxidant activity assessed as inhibition of DPPH radical activity at 1 uM measured after 30 mins under dark conditions by spectrophotometric analysis relative to control. In kind it is functional. (In general: The DPPH test is a chemical assay of radical scavenging.)
Data set [5] can be described thus: Growth inhibition of human EAhy926 cells measured after 72 hrs by SRB assay. In kind it is cell-based. The settings on record: EA.hy 926, 72 h. Put shortly:
(§3)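 20000 cells/well treated after 1 day at 1, 5, 10, 25 μM, serum-free, for 3 days. Fixed with 50% TCA 1 h at 4 °C, stained 30 min with 0.4% sulforhodamine B in 1% acetic acid, rinsed with 1% acetic acid, dye dissolved in 10 mM Tris, absorbance 490 nm; triplicate; IC50 derived.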
For orientation: Sulforhodamine B stains cellular protein and so reports cell mass.

The subject of data set [6] is CHO. The data set can be described thus: Effect on oxidative stress in CHO cells assessed as intracellular ROS level at 1 uM after overnight incubation by DCFH-DA staining based fluorescence assay relative to control. In kind it is functional, Cricetulus griseus. Put shortly: as §2
Data set [7] deals with CHO. The data set can be described thus: Effect on oxidative stress in CHO cells assessed as intracellular ROS level at 10 uM after overnight incubation by DCFH-DA staining based fluorescence assay relative to control. In kind it is functional, Cricetulus griseus. Put shortly: as §2
For data set [8], the system named is HT-29. Briefly: Effect on oxidative stress in human HT-29 cells assessed as intracellular ROS level at 10 uM after overnight incubation by DCFH-DA staining based fluorescence assay relative to control. In kind it is functional. Put shortly: as §2
A short description of data set [9]: Growth inhibition of undifferentiated human Caco2 cells measured after 72 hrs by SRB assay. In kind it is functional, cell-based. The settings on record: Caco-2, 72 h. In short, it runs like this: as §3
In data set [10] the test system is Caco-2. Briefly: Effect on oxidative stress in undifferentiated human Caco2 cells assessed as intracellular ROS level at 1 uM after overnight incubation by DCFH-DA staining based fluorescence assay relative to control. In kind it is functional. In short, it runs like this: as §2
For data set [11], the system named is EA.hy 926. The data set can be described thus: Effect on oxidative stress in human EAhy926 cells assessed as intracellular ROS level at 10 uM after overnight incubation by DCFH-DA staining based fluorescence assay relative to control. In kind it is functional. In short, it runs like this: as §2
Data set [12] can be described thus: Growth inhibition of differentiated human Caco2 cells measured after 72 hrs by SRB assay. In kind it is cell-based. Particulars: Caco-2, 72 h. Put shortly: as §3
Data set [13] is described as follows: Growth inhibition of differentiated human Caco2 cells assessed as mitochondrial activity measured after 72 hrs by MTT assay. In kind it is cell-based. The settings on record: Caco-2, 72 h. In short, it runs like this: as §1
Data set [14] is described as follows: Growth inhibition of human HT-29 cells measured after 72 hrs by SRB assay. In kind it is functional, cell-based. Particulars: HT-29, 72 h. Put shortly: as §3
Data set [15] has as its system HT-29. Briefly: Effect on oxidative stress in human HT-29 cells assessed as intracellular ROS level at 1 uM after overnight incubation by DCFH-DA staining based fluorescence assay relative to control. In kind it is functional. In short, it runs like this: as §2
Data set [16] in a line: Growth inhibition of CHOK1 cells assessed as mitochondrial activity measured after 72 hrs by MTT assay. In kind it is functional, cell-based. The settings on record: Cricetulus griseus, CHO-K1, 72 h. Put shortly:
as §1

Data set [17] has as its system EA.hy 926. The data set can be described thus: Effect on oxidative stress in human EAhy926 cells assessed as intracellular ROS level at 1 uM after overnight incubation by DCFH-DA staining based fluorescence assay relative to control. In kind it is functional. Put shortly:
as §2

Data set [18] can be described thus: Growth inhibition of CHOK1 cells measured after 72 hrs by SRB assay. In kind it is functional, cell-based. Particulars: Cricetulus griseus, CHO-K1, 72 h. In short, it runs like this: as §3
Data set [19] can be described thus: Growth inhibition of human HT-29 cells assessed as mitochondrial activity measured after 72 hrs by MTT assay. In kind it is functional, cell-based. The settings on record: HT-29, 72 h. Put shortly:
as §1

Data set [20] can be described thus: Antioxidant activity assessed as trolox equivalent of ferric ion reducing activity using Fe3+-TPTZ by measuring Fe2+-TPTZ formation after 4 mins by UV-vis spectrophotometry based FRAP assay. In kind it is functional. Put shortly: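 FRAP reagent: 300 mM acetate buffer, 10 mM TPTZ in ethanol and 20 mM FeCl3 (in dilute HCl) combined 10:1:1, TPTZ and iron freshly made. Sample mixed 1:9 with reagent; absorbance 593 nm after 4 min. Expressed as trolox equivalents per μM from slope of linear plot versus analog concentration.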

A short description of data set [21]: Growth inhibition of undifferentiated human Caco2 cells assessed as mitochondrial activity measured after 72 hrs by MTT assay. In kind it is functional, cell-based. Particulars: Caco-2, 72 h. In short, it runs like this:
as §1

Regarding `COc1cc(/C=C/C(=O)/C=C(/C=C/c2ccc(OC(C)=O)c(OC)c2)NC2CCCCC2)ccc1OC(C)=O`, the solubility in [1] was 5 µM (≈ 2.67 µg/mL). Also, the IC50 in data set [2] was over 25 µM; in data set [5], over 25 µM; in data set [9], 4.4 µM; in [12], over 25 µM; in data set [13], over 25 µM; in data set [14], over 25 µM. Further, the IC50 in data set [16] is 10.1 µM; in data set [18], over 25 µM; in [19] it was over 25 µM; in data set [21] it was 9.7 µM. Besides, the Activity in the data set with Caco-2 [3] was 62%; in the data set with CHO [6], 89%; in the data set with CHO [7], 122%; in the data set with HT-29 [8], 94%; in the data set with Caco-2 [10] it was 89%; with EA.hy 926 [11], 113%. Further, the values for the Activity (in the data set with HT-29 [15]; in the data set on EA.hy 926 [17]; in data set [20]) were 96%, 101% and 0.04 µMequiv/µM, respectively. In addition, the inhibition in data set [4] is 0.01%.
As to `O=C(/C=C/c1ccc(O)cc1)CC(=O)/C=C/c1ccc(O)cc1` [BISDEMETHOXYCURCUMIN], in data set [1], the solubility came to 25 µM (≈ 7.71 µg/mL). Moreover, the IC50 in [2], in data set [5], in data set [9], in [12], in [13] and in data set [14] was over 25 µM in each case. For the same compound, the IC50 in [16], in data set [18], in data set [19] and in data set [21] was over 25 µM in each case. The Activity in the data set with Caco-2 [3] came to 83%; in the data set with CHO [6] it was 101%; in the data set on CHO [7] it was 105%; in the data set on HT-29 [8], 69%; with Caco-2 [10] it was 98%; with EA.hy 926 [11], 103%. For the same compound, the Activity in the data set with HT-29 [15] turned out to be 75%; in the data set on EA.hy 926 [17], 92%; in data set [20], 0.28 µMequiv/µM. The inhibition in data set [4] was 0.02%.
On to `COc1cc(/C=C/C(=O)/C=C(/C=C/c2ccc(O)c(OC)c2)NCC(C)C)ccc1O`, for which the solubility in data set [1] is 25 µM (≈ 10.6 µg/mL). Further, the IC50 in data set [2] was over 25 µM; in data set [5], over 25 µM; in data set [9] it was over 25 µM; in [12], over 25 µM; in data set [13] it was over 25 µM; in [14], 24 µM. Besides, the IC50 is over 25 µM in data set [16], over 25 µM in data set [18], 24.5 µM in data set [19] and over 25 µM in [21]. Besides, the Activity with Caco-2 [3] came out at 74%; with CHO [6], 104%; with CHO [7] it was 118%; in the data set with HT-29 [8] it was 92%; in the data set with Caco-2 [10] it was 91%; with EA.hy 926 [11], 100%. Moreover, the Activity with HT-29 [15] came out at 91%; in the data set with EA.hy 926 [17] it was 83%; in [20], 0.89 µMequiv/µM. Further, the inhibition in data set [4] stood at 0.09%.
`CC(C)CNC(=C\C(=O)/C=C/c1ccc(O)cc1)/C=C/c1ccc(O)cc1`: the solubility in data set [1] came to 25 µM (≈ 9.09 µg/mL). Also, the IC50 is over 25 µM in [2]; over 25 µM in [5]; 18.5 µM in data set [9]; over 25 µM in data set [12]; over 25 µM in data set [13]; 22.5 µM in [14]. The IC50 worked out at 17.9 µM in [16], 23.7 µM in data set [18], 20.1 µM in [19] and 23 µM in data set [21]. The Activity came out at 82% in the data set with Caco-2 [3]; 109% in the data set on CHO [6]; 97% in the data set with CHO [7]; 75% in the data set on HT-29 [8]; 100% in the data set on Caco-2 [10]; 119% with EA.hy 926 [11]. The Activity in the data set with HT-29 [15] was 77%; with EA.hy 926 [17], 100%; in data set [20] it was 0.19 µMequiv/µM. Also, the inhibition in data set [4] came to 0.02%.
